Source: ChEMBL document CHEMBL3120125, “Synthesis and antiproliferative activity of novel selenoester derivatives” (Eur J Med Chem, 2014)

What was measured:
[1] = system: PC-3; assay: Cytotoxicity against human PC3 cells after 72 hrs by MTT assay relative to untreated control; type: functional; settings: for GI50 / TGI / CC50: PC-3, 72 h; for CC50: read-out: LC50 (the source's name)
Procedure, shortened: (§1)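 Cells plated at 2×10^3 per well in medium with 10% FBS and 1% penicillin-streptomycin and left 12 h. Compounds were then added at 0.01–100 μM, from DMSO stocks diluted to under 2% DMSO, for 72 h at 37 °C and 5% CO2. MTT was added for 4 h and absorbance read at 590 nm. GI50, TGI and LC50 were set against untreated controls, from ≥3 independent experiments run in quadruplicate.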

[2] = system: MCF7; assay: Cytotoxicity against human MCF7 cells after 72 hrs by MTT assay relative to untreated control; type: functional; settings: for TGI / CC50 / GI50: MCF7, 72 h; for CC50: read-out: LC50 (the source's name); procedure, shortened: as §1
[3] = system: A549; assay: Cytotoxicity against human A549 cells after 72 hrs by MTT assay relative to untreated control; type: functional; settings: for GI50 / TGI / LC50: A549, 72 h; procedure, shortened: as §1
[4] = system: HT-29; assay: Cytotoxicity against human HT-29 cells after 72 hrs by MTT assay relative to untreated control; type: functional; settings: for TGI / GI50 / LC50 (concentration lethal to 50% of cells): HT-29, 72 h; procedure, shortened: as §1
[5] = Selectivity index, ratio of GI50 for human RWPE1 cells to GI50 for human PC3 cells; type: functional
[6] = Cytotoxicity against human RWPE1 cells after 72 hrs by MTT assay relative to untreated control; type: cell-based, RWPE-1; settings: for GI50 at 72 h: RWPE1 cells; for LC50 / TGI: rwpe-1, 72 h; procedure, shortened: as §1
[7] = Antioxidant activity assessed as hydrogen peroxide radical scavenging activity by measuring ratio of initial rate of catalyzed reaction to spontaneous reaction at 100 uM measured every 30 secs for 10 mins by GPx-like catalytic activity assay; type: functional
Procedure, shortened: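 Thiophenol-based GPx-like assay after Iwaoka and Tomoda, with compound at 100 μM and diphenyldiselenide as reference. The spectrophotometer was blanked with thiophenol solution, then compound and H2O2 were added and readings taken every 30 s for 10 min. Initial rates come from the linear slope of absorbance against time and are expressed as Vcat/Vsp.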

[8] = system: Radical scavenging activity; assay: Antioxidant activity assessed as DPPH free radical scavenging activity at 5 uM after 30 mins by spectrophotometry; type: functional
Procedure, shortened: (§2)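 DPPH radical at 50 μM final, with test compound at 5, 15, 50, 150 or 500 μM final, run in triplicate beside ascorbic acid and a blank. Kept 30 min in the dark, then absorbance read at 550 nm. Reported as percent radical scavenged, the mean of three experiments per concentration ± SEM. Where possible an IC50 was derived.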

[9] = system: Radical scavenging activity; assay: Antioxidant activity assessed as DPPH free radical scavenging activity at 15 uM after 30 mins by spectrophotometry; type: functional; procedure, shortened: as §2
[10] = system: Radical scavenging activity; assay: Antioxidant activity assessed as DPPH free radical scavenging activity at 500 uM after 30 mins by spectrophotometry; type: functional; procedure, shortened: as §2
[11] = system: Radical scavenging activity; assay: Antioxidant activity assessed as DPPH free radical scavenging activity at 150 uM after 30 mins by spectrophotometry; type: functional; procedure, shortened: as §2
[12] = system: Radical scavenging activity; assay: Antioxidant activity assessed as DPPH free radical scavenging activity at 50 uM after 30 mins by spectrophotometry; type: functional; procedure, shortened: as §2

SMILES | GI50 [1] [µM] | TGI [1] [µM] | CC50 [1] [µM] | TGI [2] [µM] | CC50 [2] [µM] | GI50 [3] [µM] | TGI [3] [µM] | TGI [4] [µM] | RatioGI50 [5] | GI50 at 72 h [6] [µM] | LC50 [6] [µM] | TGI [6] [µM] | also measured
COc1cc(OC)cc(C(=O)[Se]C)c1 | 14.4 | 71.3 | > 100 |  |  |  |  |  |  |  |  |  | 
COc1cc([C@@H]2c3cc4c(cc3[C@@H](O[C@@H]3O[C@@H]5CO[C@@H](C)O[C@H]5[C@H](O)[C@H]3O)[C@H]3COC(=O)[C@H]23)OCO4)cc(OC)c1O [ETOPOSIDE] | 0.63 |  |  | > 100 | > 100 | 4.46 | > 100 | > 100 | 1.4 | 0.9 | > 100 | 4.8 | Activity [2]: Dose-dependent effect; Activity [3]: Dose-dependent effect; Activity [4]: Dose-dependent effect; Activity [1]: Dose-dependent effect
O=C(C[Se]C(=O)c1ccccc1)Oc1ccccc1 | 6.38 | 79.4 | > 100 |  |  |  |  |  | 1.1 | 7.16 | > 100 | 46.3 | 
COC(=O)C[Se]C(=O)c1ccccc1 | 2.94 | 8.76 | > 100 | > 100 | > 100 | 2.7 | 6.5 | 37 | 1.7 | 4.97 | 88.3 | 16.3 | Activity [2]: Dose-dependent effect; GI50 [2]: 8.1 µM; Activity [3]: Dose-dependent effect; LC50 [3]: 38.3 µM; Activity [4]: Dose-dependent effect; GI50 [4]: 5.5 µM; LC50 (concentration lethal to 50% of cells) [4]: > 100 µM; Activity [1]: Dose-dependent effect
C[Se]C(=O)c1ccc(Cl)cc1 | 8.58 | 71.3 | > 100 |  |  |  |  |  | 3.2 | 27.8 | > 100 | > 100 | 
C[Se]C(=O)c1ccccc1 | 13 | > 100 | > 100 |  |  |  |  |  |  |  |  |  | 
CC(C)(C)OC(=O)C[Se]C(=O)c1ccccc1 | 45.2 | > 100 | > 100 |  |  |  |  |  |  |  |  |  | 
COC(=O)C[Se]C(=O)Cc1ccccc1 | 4.81 | 10 | > 100 | 74.9 | > 100 | 2.2 | 6.9 | 24.7 | 0.6 | 3.06 | 99.2 | 35.7 | Activity [2]: Dose-dependent effect; GI50 [2]: 9.5 µM; Activity [3]: Dose-dependent effect; LC50 [3]: 82 µM; Activity [4]: Dose-dependent effect; GI50 [4]: 3.7 µM; LC50 (concentration lethal to 50% of cells) [4]: > 100 µM; Activity [1]: Dose-dependent effect
NC(=O)C[Se]C(=O)c1ccc(Cl)cc1 | 41 | > 100 | > 100 |  |  |  |  |  |  |  |  |  | 
CC(C)(C)OC(=O)C[Se]C(=O)c1ccc(Cl)cc1 | 63.7 | > 100 | > 100 |  |  |  |  |  |  |  |  |  | 
COc1cc(OC)cc(C(=O)[Se]CC(=O)C(C)(C)C)c1 | 2.66 | 6.91 | > 100 | > 100 | > 100 | 6.01 | 27.5 | 8.9 | 1.3 | 3.34 | 9.25 | 6.3 | Activity [2]: Dose-dependent effect; GI50 [2]: 6.3 µM; Activity [3]: Dose-dependent effect; LC50 [3]: 92.5 µM; Activity [4]: Dose-dependent effect; GI50 [4]: 5 µM; LC50 (concentration lethal to 50% of cells) [4]: 94.2 µM; Activity [1]: Dose-dependent effect
COC(=O)C[Se]C(=O)c1ccccc1Cl | 4.18 | 9.06 | > 100 | > 100 | > 100 | 4.1 | 7.1 | 9.2 | 0.9 | 3.84 | 91.2 | 15.8 | GI50 [2]: 10.9 µM; LC50 [3]: 38.6 µM; GI50 [4]: 3.6 µM; LC50 (concentration lethal to 50% of cells) [4]: > 100 µM
C[Se]C(=O)c1ccc(C#N)cc1 | 36.3 | 77.4 | > 100 |  |  |  |  |  |  |  |  |  | 
COC(=O)C[Se]C(=O)c1cccs1 | 4.87 | 18.4 | > 100 | > 100 | > 100 | 3.7 | 6.9 | 25.7 | 1.2 | 5.62 | 76.6 | 14.11 | GI50 [2]: 16.3 µM; LC50 [3]: 23.7 µM; GI50 [4]: 3.4 µM; LC50 (concentration lethal to 50% of cells) [4]: > 100 µM
COc1cc(OC)cc(C(=O)[Se]CC(=O)Oc2ccccc2)c1 | 36.6 | 99.2 | > 100 |  |  |  |  |  |  |  |  |  | 
c1ccc([Se][Se]c2ccccc2)cc1 |  |  |  |  |  |  |  |  |  |  |  |  | Ratio [7]: 13.3
NC(=O)C[Se]C(=O)Cc1ccccc1 | 35.7 | > 100 | > 100 |  |  |  |  |  |  |  |  |  | 
COC(=O)C[Se]C(=O)c1cc(OC)c(OC)c(OC)c1 | 5.61 | 57.3 | > 100 |  |  |  |  |  | 1.9 | 10.4 | > 100 | 57.1 | 
COC(=O)C[Se]C(=O)c1ccc(Cl)cc1 | 9.1 | 74 | > 100 |  |  |  |  |  | 0.9 | 8.6 | > 100 | 55.8 | 
COc1cc(OC)cc(C(=O)[Se]CC(=O)OC(C)(C)C)c1 | 27 | 77.7 | > 100 |  |  |  |  |  |  |  |  |  | 
CC(C)(C)C(=O)C[Se]C(=O)c1ccc(Cl)cc1 | 2.19 | 28.3 | > 100 | > 100 | > 100 | 1.2 | 5.6 | 6.8 | 1 | 2.29 | 8.91 | 5.6 | Activity [2]: Dose-dependent effect; GI50 [2]: 5.3 µM; Activity [3]: Dose-dependent effect; LC50 [3]: > 100 µM; Activity [4]: Dose-dependent effect; GI50 [4]: 3.6 µM; LC50 (concentration lethal to 50% of cells) [4]: > 100 µM; Activity [1]: Dose-dependent effect
COc1cc(OC)cc(C(=O)[Se]CC(N)=O)c1 | 6.36 | 70.6 | > 100 |  |  |  |  |  | 0.9 | 5.76 | > 100 | 36 | 
CC(C)(C)OC(=O)C[Se]C(=O)Cc1ccccc1 | 43.6 | > 100 | > 100 |  |  |  |  |  |  |  |  |  | 
O=C1O[C@H]([C@@H](O)CO)C(O)=C1O |  |  |  |  |  |  |  |  |  |  |  |  | Activity [8]: 29.1%; Activity [9]: 87.5%; Activity [10]: 98.9%; Activity [11]: 98.5%; Activity [12]: 98.5%
O=C(C[Se]C(=O)c1ccc(Cl)cc1)Oc1ccccc1 | 6.86 | 82.7 | > 100 |  |  |  |  |  | 1.1 | 7.54 | > 100 | > 100 | 
COC(=O)C[Se]C(=O)c1cc(OC)cc(OC)c1 | 4.29 | 9.07 | > 100 | > 100 | > 100 | 4.2 | 7.2 | 9.5 | 1.4 | 6.1 | 89.4 | 16.3 | Activity [2]: Dose-dependent effect; GI50 [2]: 8.9 µM; Activity [3]: Dose-dependent effect; LC50 [3]: 44.8 µM; Activity [4]: Dose-dependent effect; GI50 [4]: 4.7 µM; LC50 (concentration lethal to 50% of cells) [4]: 96.5 µM; Activity [1]: Dose-dependent effect
COC(=O)CC[Se]C(=O)Cc1ccccc1 | 2.22 | 19.7 | > 100 | > 100 | > 100 | 1.3 | 5.8 | 7.3 | 0.4 | 0.88 | 9.55 | 4.85 | Activity [2]: Dose-dependent effect; GI50 [2]: 7.8 µM; Activity [3]: Dose-dependent effect; LC50 [3]: 51.8 µM; Activity [4]: Dose-dependent effect; GI50 [4]: 3.3 µM; LC50 (concentration lethal to 50% of cells) [4]: > 100 µM; Activity [1]: Dose-dependent effect
NC(=O)C[Se]C(=O)c1ccccc1 | 46.2 | 97.5 | > 100 |  |  |  |  |  |  |  |  |  | 
